Common to all, as to assay type: functional
The test system of assay [1] is Rattus norvegicus. In words: The compound was tested for IL-1 generation on CMC-LPS air-pouch model at 3 mg/kg by oral administration. In short, it runs like this: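 Rats got 10 mL subcutaneous dorsal air, then 6 mL sterile 2% (w/v) CMC-Na in saline into the pouch 24 h later, then 5 ng LPS in 0.5 mL saline 24 h after that. Compound given orally as a suspension in 0.5% methyl cellulose 2 h before LPS. Exudate collected 4 h after LPS. Extra- plus intracellular IL-1 measured by LAF assay against a human recombinant IL-1α curve. Percent inhibition versus control; five rats per group.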

Assay [2] deals with Rattus norvegicus. In words: The compound was tested for Granuloma generation on CMC-LPS air-pouch model at 3 mg/kg by oral administration. In a few lines: (§1)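 Rat CMC-LPS air pouch (air, 2% CMC-Na, then LPS 5 ng). Oral dosing in 0.5% methyl cellulose 2 h before LPS. Granuloma wet weight determined 5 days after LPS; % inhibition versus control, with an LPS-free group included.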

For assay [3], the system named is Rattus norvegicus. The assay can be described thus: % inhibition against arthritis on adjuvant-untreated paw in rats at 1 mg/kg by oral administration. In short, it runs like this: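 Adjuvant arthritis in rats; drug given orally once daily from the first day of adjuvant treatment. Swelling of the adjuvant-untreated paw measured by plethysmometer on day 15 after adjuvant; % inhibition versus control. Mean ± SEM of 6–10 animals; significance versus control.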

The test system of assay [4] is Rattus norvegicus. In words: Inhibitory activity against IL-1 on CMC-LPS air-pouch model at 3 mg/kg by oral administration. In a few lines: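 Rat CMC-LPS air pouch: air s.c., 2% CMC-Na 24 h later, LPS 5 ng 24 h after that. Compound given orally in 0.5% methyl cellulose 2 h before LPS. Exudate collected at 4 h; IL-1 (extra- plus intracellular) read by LAF assay against a recombinant human IL-1α curve.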

Assay [5] deals with Rattus norvegicus. In words: Inhibitory activity against PGE-2 on CMC-LPS air-pouch model at 3 mg/kg by oral administration. In a few lines: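 Rat CMC-LPS air pouch (air, 2% CMC-Na, then LPS 5 ng). Oral dosing in 0.5% methyl cellulose 2 h before LPS. PGE2 in the exudate supernatant collected 4 h after LPS, measured by radioimmunoassay.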
Assay [6] relates to Rattus norvegicus. The assay can be described thus: Inhibitory activity against Granuloma on CMC-LPS air-pouch model at 3 mg/kg by oral administration. In short, it runs like this: as §1
Assay [7] concerns Rattus norvegicus. The assay can be described thus: Compound was evaluated in vivo for the percent inhibition of IL-1 generation in rat CMC-LPS air pouch model at 100 uM concentration. In a few lines:
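Rat air pouch: 10 mL air s.c. into the dorsum, 2% CMC-Na in saline 24 h later, then LPS 5 ng 24 h after CMC. Compound given locally in 5% EtOH-RPMI with 30% autologous serum, 100 μM final in exudate, at 30 min before and just before LPS. Exudate IL-1 (extra- plus intracellular) read by LAF at 4 h. n=5; % inhibition ± SEM.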

For assay [8], the species on record is Homo sapiens. The assay can be described thus: In vitro inhibitory activity against IL-1 generation by using human monocyte. In short, it runs like this: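 Healthy-donor peripheral mononuclear cells, adhered 1.5 h in RPMI 1640 with 10% heat-inactivated autologous serum. Adherent monocytes then stimulated with LPS 1 μg/mL for 16–18 h in 1% autologous serum with 0.1% ethanol, ± drug. Extra- plus intracellular IL-1 read by LAF assay against a recombinant human IL-1β curve. IC50 by least squares; mean of ≥2 experiments.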

The species entered for assay [9] is Rattus norvegicus. In words: In vitro inhibitory activity against IL-1 generation by using rat exudated macrophages. In a few lines: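 Fisher rat peritoneal exudate cells collected 4 days after i.p. 2.5% glycogen. Cells adhered 1.5 h at 37 °C in 1% normal rat serum. Adherent macrophages stimulated with LPS 1 ng/mL for 4 h ± compound. Intracellular IL-1 read by LAF assay against a recombinant human IL-1α curve. IC50 by least squares; mean of duplicates.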

Bounds are passed on as bounds.

Regarding `COc1ccc2c(c1)c(CC(=O)O)c(C)n2C(=O)c1ccc(Cl)cc1` [INDOMETHACIN], the IL-1 level in [1] was 995 units/mL. Also, the Wet weight in assay [2] is on record as 2.08 g. In addition, the inhibition in vivo at 1 mg/kg in assay [3] is 47.8%. Moreover, the inhibition in vivo at 3 mg/kg in assay [4] is less than 25%; in assay [5] it was 97%; in assay [6], less than 25%.

For `CCc1cccc2c(/C=C/C(=O)O)cc(Cl)c(O)c12`, the Inhibition in [7] was less than 25%. The IC50 in [8] stood at 5.4 µM; in assay [9] it was 6 µM.

As a reminder, the inhibition in vivo is the share of the control response that was lost under treatment. Usually Inhibition stands for the change of the read-out against control, counted positive when it falls. Lower therefore signals little suppression. In general, IC50 refers to the concentration that gives 50% inhibition. Low readings indicate inhibition by little substance, high ones a need for much substance.
